Measured values from ChEMBL document CHEMBL2086314, “Synthesis and anticonvulsant activity of new N-Mannich bases derived from 3-(2-fluorophenyl)- and 3-(2-bromophenyl)-pyrrolidine-2,5-diones. Part II” (Bioorg Med Chem, 2012).
The source made the active and inactive calls. The rule behind the calls is not given here.

What was measured:
[1] = tested on: Rattus norvegicus; test: Anticonvulsant activity in Sprague-Dawley rat assessed as protection from maximum electric shock-induced seizures at 30 mg/kg, po measured after 0.25 hrs; assay type: functional
Method in brief: (§1)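 Male Sprague–Dawley rats, four per group, given 30 mg/kg orally as a suspension in 0.5% methylcellulose/water. MES stimulus 150 mA, 60 Hz, 0.2 s via corneal electrodes. Tested at 0.25, 0.5, 1, 2 and 4 h; value is rats protected out of four.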

[2] = tested on: Mus musculus; test: Anticonvulsant activity in CF-1 albino mouse assessed as protection against 6 Hz psychomotor seizure at 100 mg/kg, ip measured after 0.5 hrs; assay type: functional; settings: route intraperitoneal
Method in brief: (§2)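 6-Hz psychomotor seizure in male CF-1 mice, compound suspended in 0.5% methylcellulose/water, given ip (100 or 75 mg/kg). Corneal stimulation with 0.2 ms monopolar rectangular pulses at 6 Hz for 3 s, 32 mA, constant-current device. Protected if normal exploratory behaviour resumes within 10 s. Tested 0.25–4 h after dosing; value is mice protected out of four.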

[3] = tested on: Rattus norvegicus; test: Neurotoxicity in Sprague-Dawley rat assessed as motor impairment at 30 mg/kg, po by rotarod test; assay type: toxicity, organism-based; design: dose 30 mg/kg, route oral; settings: in vivo
Method in brief: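 Male Sprague–Dawley rats, four animals, oral 30 mg/kg in 0.5% methylcellulose/water. Motor impairment on the rotarod (failure to keep balance for 1 min) assessed alongside MES at five times from 0.25 to 4 h.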

[4] = tested on: Mus musculus; test: Anticonvulsant activity in ip dosed CF-1 albino mouse assessed as protection from maximal electric shock-induced seizures measured after 4 hrs; assay type: functional; settings: read-out: MED
Method in brief: (§3)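 Male CF-1 mice dosed ip at 30, 100 or 300 mg/kg, suspension in 0.5% methylcellulose/water. MES: corneal electrodes primed with electrolyte containing anaesthetic, 50 mA, 60 Hz, 0.2 s. Examined 0.5 and 4 h after dosing. Value is the minimum dose protecting half or more of the animals.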

[5] = tested on: Mus musculus; test: Anticonvulsant activity in ip dosed 6 Hz psychomotor-induced seizure in CF-1 albino mouse assessed as time of peak effect; assay type: functional
[6] = tested on: Mus musculus; test: Anticonvulsant activity in ip dosed CF-1 albino mouse assessed as protection against 6 Hz psychomotor seizures; assay type: functional
Method in brief: (§4)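 6-Hz test (32 mA, 0.2 ms pulses at 6 Hz for 3 s, corneal) in male CF-1 mice dosed ip. Quantified at the time of peak effect in groups of eight across at least three doses giving 10–90% effect. ED50 and TD50 (minimal neurological toxicity) obtained by regression; PI = TD50/ED50.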

[7] = organism: Mus musculus; test: Protective index, ratio of TD50 for CF-1 albino mouse to ED50 for CF-1 albino mouse assessed as protection from 6 Hz psychomotor seizure; assay type: functional; method in brief: as §4
[8] = tested on: Mus musculus; test: Neurotoxicity in CF-1 albino mouse assessed as motor impairment at 300 mg/kg, ip measured after 4 hrs by rotarod test; assay type: toxicity, organism-based; design: dose 300 mg/kg, route intraperitoneal; settings: in vivo
Method in brief: (§5)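 Rotarod neurotoxicity in male CF-1 mice given ip doses of 30, 100 or 300 mg/kg (0.5% methylcellulose suspension), examined 0.5 and 4 h after dosing. Impairment means failing to hold balance on the rod for 1 min. Value is the minimum dose causing toxicity in half or more of the animals; response comments are recorded.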

[9] = tested on: Mus musculus; test: Anticonvulsant activity in ip dosed CF-1 albino mouse assessed as protection against subcutaneous pentylenetetrazol-induced seizures measured after 4 hrs; assay type: functional; settings: read-out: MED
Method in brief: (§6)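 scPTZ test in male CF-1 mice. Compound suspended in 0.5% methylcellulose/water, ip at 30, 100 or 300 mg/kg. Pentylenetetrazole 85 mg/kg (CD97, clonic seizures lasting at least 5 s) given subcutaneously at the test time, read at 0.5 and 4 h. Value is the minimum dose protecting half or more of the animals.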

[10] = tested on: Mus musculus; test: Neurotoxicity in CF-1 albino mouse assessed as inability to grasp rotarod at 300 mg/kg, ip measured after 0.5 hrs by rotarod test; assay type: toxicity, organism-based; design: dose 300 mg/kg, route intraperitoneal; settings: in vivo; method in brief: as §5
[11] = Neurotoxicity in ip dosed CF-1 albino mouse assessed as motor impairment by rotarod test; assay type: toxicity, organism-based; settings: in vivo
[12] = tested on: Mus musculus; test: Neurotoxicity in CF-1 albino mouse assessed as loss of […] reflex at 300 mg/kg, ip measured after 0.5 hrs by rotarod test; assay type: toxicity, organism-based; design: dose 300 mg/kg, route intraperitoneal; settings: in vivo; method in brief: as §5
[13] = tested on: Mus musculus; test: Anticonvulsant activity in CF-1 albino mouse assessed as protection against 6 Hz psychomotor seizure at 100 mg/kg, ip measured after 4 hrs; assay type: functional; settings: route intraperitoneal; method in brief: as §2
[14] = tested on: Rattus norvegicus; test: Anticonvulsant activity in Sprague-Dawley rat assessed as protection from maximum electric shock-induced seizures at 30 mg/kg, po measured after 1 hr; assay type: functional; method in brief: as §1
[15] = tested on: Mus musculus; test: Anticonvulsant activity in CF-1 albino mouse assessed as protection against 6 Hz psychomotor seizure at 100 mg/kg, ip measured after 0.25 hrs; assay type: functional; settings: route intraperitoneal; method in brief: as §2
[16] = tested on: Mus musculus; test: Neurotoxicity in CF-1 albino mouse assessed as myoclonic jerks at 300 mg/kg, ip measured after 4 hrs by rotarod test; assay type: toxicity, organism-based; design: dose 300 mg/kg, route intraperitoneal; settings: in vivo
[17] = tested on: Mus musculus; test: Anticonvulsant activity in ip dosed CF-1 albino mouse assessed as protection from maximal electric shock-induced seizures measured after 0.5 hrs; assay type: functional; settings: read-out: MED; method in brief: as §3
[18] = tested on: Mus musculus; test: Neurotoxicity in ip dosed CF-1 albino mouse assessed as motor impairment measured after 0.5 hrs by rotarod test; assay type: toxicity, organism-based; settings: in vivo; method in brief: as §5
[19] = tested on: Rattus norvegicus; test: Anticonvulsant activity in Sprague-Dawley rat assessed as protection from maximum electric shock-induced seizures at 30 mg/kg, po measured after 0.5 hrs; assay type: functional; method in brief: as §1
[20] = tested on: Mus musculus; test: Anticonvulsant activity in CF-1 albino mouse assessed as protection against 6 Hz psychomotor seizure at 100 mg/kg, ip measured after 1 hr; assay type: functional; settings: route intraperitoneal; method in brief: as §2
[21] = tested on: Rattus norvegicus; test: Anticonvulsant activity in Sprague-Dawley rat assessed as protection from maximum electric shock-induced seizures at 30 mg/kg, po measured after 2 hrs; assay type: functional; method in brief: as §1
[22] = tested on: Mus musculus; test: Anticonvulsant activity in CF-1 albino mouse assessed as protection against 6 Hz psychomotor seizure at 100 mg/kg, ip measured after 2 hrs; assay type: functional; settings: route intraperitoneal; method in brief: as §2
[23] = tested on: Mus musculus; test: Anticonvulsant activity in ip dosed CF-1 albino mouse assessed as protection against subcutaneous pentylenetetrazol-induced seizures measured after 0.5 hrs; assay type: functional; settings: read-out: MED; method in brief: as §6
[24] = tested on: Rattus norvegicus; test: Anticonvulsant activity in Sprague-Dawley rat assessed as protection from maximum electric shock-induced seizures at 30 mg/kg, po measured after 4 hrs; assay type: functional; method in brief: as §1
[25] = tested on: Mus musculus; test: Anticonvulsant activity in CF-1 albino mouse assessed as protection against 6 Hz psychomotor seizure at 75 mg/kg, ip measured after 2 hrs; assay type: functional; settings: route intraperitoneal; method in brief: as §2
[26] = tested on: Mus musculus; test: Neurotoxicity in CF-1 albino mouse assessed as motor impairment at 300 mg/kg, ip measured after 0.5 hrs by rotarod test; assay type: toxicity, organism-based; design: dose 300 mg/kg, route intraperitoneal; settings: in vivo; method in brief: as §5
[27] = tested on: Mus musculus; test: Anticonvulsant activity in CF-1 albino mouse assessed as protection against 6 Hz psychomotor seizure at 75 mg/kg, ip measured after 0.5 hrs; assay type: functional; settings: route intraperitoneal; method in brief: as §2
[28] = tested on: Mus musculus; test: Anticonvulsant activity in CF-1 albino mouse assessed as protection from maximal electric shock-induced seizures at 300 mg/kg, ip measured after 0.5 hrs; assay type: functional, organism-based; design: dose 300 mg/kg; method in brief: as §3
[29] = tested on: Mus musculus; test: Anticonvulsant activity in CF-1 albino mouse assessed as protection against 6 Hz psychomotor seizure at 75 mg/kg, ip measured after 1 hr; assay type: functional; settings: route intraperitoneal; method in brief: as §2
[30] = tested on: Rattus norvegicus; test: Anticonvulsant activity in po dosed maximum electric shock-induced Sprague-Dawley rat assessed as time of peak effect; assay type: functional
Method in brief: (§7)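 Male Sprague–Dawley rats dosed orally (0.5% methylcellulose suspension). MES 150 mA, 60 Hz, 0.2 s; rotarod impairment is failure to keep balance for 1 min. Groups of eight, at the previously estimated time of peak effect, with doses varied until at least three points fell in the 10–90% range. ED50/TD50 with 95% confidence intervals from regression; PI = TD50/ED50.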

[31] = tested on: Mus musculus; test: Anticonvulsant activity in CF-1 albino mouse assessed as protection against 6 Hz psychomotor seizure at 75 mg/kg, ip measured after 4 hrs; assay type: functional; settings: route intraperitoneal; method in brief: as §2
[32] = tested on: Rattus norvegicus; test: Anticonvulsant activity in po dosed Sprague-Dawley rat assessed as protection from maximum electric shock-induced seizures; assay type: functional; method in brief: as §7
[33] = organism: Rattus norvegicus; test: Protective index, ratio of TD50 for Sprague-Dawley rat to ED50 for Sprague-Dawley rat assessed as protection from maximum electric shock-induced seizures; assay type: functional; method in brief: as §7
[34] = tested on: Mus musculus; test: Anticonvulsant activity in CF-1 albino mouse assessed as protection against 6 Hz psychomotor seizure at 75 mg/kg, ip measured after 0.25 hrs; assay type: functional; settings: route intraperitoneal; method in brief: as §2
[35] = Neurotoxicity in po dosed Sprague-Dawley rat assessed as motor impairment measured at time of peak effect by rotarod test; assay type: toxicity, organism-based; settings: in vivo; method in brief: as §7

Compound: O=C1CC(c2ccccc2F)C(=O)N1CN1CCOCC1 (racemic)
- Activity [1]: 25%
- Activity [2]: 100%
- Activity [3]: Non-toxic
- minimal effective dose [4]: 100 mg/kg
- Time [5]: 4 h
- ED50 [6]: 103 mg/kg
- Ratio TD50/ED50 [7]: 2.46
- Activity [8]: Non-toxic
- minimal effective dose [9]: 300 mg/kg
- Activity [10]: Toxic
- TD50 [11]: 253 mg/kg
- Activity [12]: Toxic
- Activity [13]: 25%
- Activity [14]: 50%
- Activity [15]: 100%
- Activity [16]: Toxic
- minimal effective dose [17]: 100 mg/kg
- MTC [18]: 300 mg/kg
- Activity [19]: 25%
- Activity [20]: 100%
- Activity [21]: 50%
- Activity [22]: 75%
- minimal effective dose [23]: 300 mg/kg
- Activity [24]: 25%

Compound: O=C1CC(c2ccccc2Br)C(=O)N1CN1CCN(c2cccc(Cl)c2)CC1 (racemic)
- Activity [1]: 0%
- Activity [25]: 25%
- Activity [26]: Non-toxic
- Activity [27]: 25%
- Activity [3]: Non-toxic
- minimal effective dose [4]: 100 mg/kg
- Activity [28]: inactive
- Activity [29]: 25%
- Activity [8]: Non-toxic
- Time [30]: 4 h
- Activity [31]: 25%
- ED50 [32]: 26.4 mg/kg
- Ratio TD50/ED50 [33]: 4.77
- Activity [14]: 50%
- Activity [19]: 25%
- Activity [34]: 25%
- Activity [21]: 100%
- TD50 [35]: 126 mg/kg
- Activity [24]: 100%
